Reference: PubChem BioAssay AID488804 (Broad Institute, 2010)
Active and inactive are the calls of the source.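 Rule for the calls: active = luminescence cut by over half relative to the proteasome inhibitor control, with potency below ten times the top valid dose; inactive = no activity, or signal change in the wrong direction.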

What follows are molecules tested against 26S proteasome chymotrypsin-like activity (human) (assay: inhibitors of cellular proteasome chymotrypsin-like activity, dose response, counter-screen, cell-based, U2OS, luminescence, dry powder, set 2 (AID 488804)). Conditions: U2OS cells, Proteasome-Glo chymotrypsin luminescence.
Method in brief: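 Compound dosing: Eight-point threefold dilution series, 16.5 mM top stock; material: human U2OS osteosarcoma cells, proteasome chymotrypsin-like activity; incubation: cells 24 h/37 °C, compounds 4 h, reagent 2 h RT; replicates: duplicates; measured by: Proteasome-Glo chymotrypsin luminescence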

| SMILES | AC50 [µM] |
| --- | --- |
| O=C(Nc1ncc(-c2ccccc2)o1)c1cc(-c2ccccc2)on1 | 38 |
| Cc1cccc(NC(=O)c2cc(-c3ccccc3)on2)n1 | 2.63 |

The next lines start with the values.

| AC50 [µM] | SMILES |
| --- | --- |
| 38 | CCCCNC(=O)c1cc(-c2ccccc2)on1 |
| 6.99 | O=C(Nc1cn2ccccc2n1)c1cc(-c2ccccc2)on1 |
| 23.5 | O=C(Nc1ncc2ccccc2n1)c1cc(-c2ccccc2)on1 |

Same assay, conditions: U2OS cells, Proteasome-Glo chymotrypsin luminescence; at 38 µM (top of the series)

| SMILES | activity change, negative = inhibition |
| --- | --- |
| Cc1ccccc1CNc1nc(-c2ccccn2)nnc1-c1ccccc1 | inactive |
| O=C(Nc1ccc2ccccc2n1)c1cc(-c2ccccc2)on1 | inactive |
| c1ccc(-c2csc(Nc3nc(-c4ccccn4)nnc3-c3ccccc3)n2)cc1 | inactive |
| O=C(NCC1CCCCC1)c1cc(-c2ccccc2)on1 | inactive |
| Cc1ccccc1CNC(=O)c1cc(-c2ccccc2)on1 | inactive |
| O=C(c1cc(-c2ccccc2)on1)N1CCN(c2ccncc2)CC1 | inactive |
| O=C(Nc1nnc(-c2ccccc2)s1)c1cc(-c2ccccc2)on1 | inactive |
| CN1CCN(C(=O)c2cc(-c3ccccc3)on2)CC1 | inactive |
| O=C(c1cc(-c2ccccc2)on1)N1CCc2cccnc21 | inactive |
| O=C(NCCN1CCCCC1)c1cc(-c2ccccc2)on1 | inactive |
| O=C(NCCCCO)c1cc(-c2ccccc2)on1 | inactive |
| OCC1CCN(c2nc(-c3ccccn3)nnc2-c2ccccc2)CC1 | inactive |
| CN(C)CCNC(=O)c1cc(-c2ccccc2)on1 | inactive |
| O=C(Nc1nc(-c2ccccc2)cs1)c1cc(-c2ccccc2)on1 | inactive |
| CC(C)(C)CCNc1nc(-c2ccccn2)nnc1-c1ccccc1 | inactive |
| Cc1ccc(NC(=O)c2cc(-c3ccccc3)on2)cn1 | inactive |
| O=C(NC1CCc2ccccc2C1)c1cc(-c2ccccc2)on1 (centres undefined) | inactive |
| CN(C)c1nc(-c2ccccn2)nnc1-c1ccccc1 | inactive |
| c1ccc(CNc2nc(-c3ccccn3)nnc2-c2ccccc2)cc1 | inactive |

| SMILES | activity change, negative = inhibition |
| --- | --- |
| Cc1cccc(CNC(=O)c2cc(-c3ccccc3)on2)c1 | inactive |
| CN1CCN(c2nc(-c3ccccn3)nnc2-c2ccccc2)CC1 | inactive |
| Cc1ccc(Nc2nc(-c3ccccn3)nnc2-c2ccccc2)cn1 | inactive |
| c1ccc(-c2nnc(Nc3nc(-c4ccccn4)nnc3-c3ccccc3)s2)cc1 | inactive |
| CC(C)(C)CCNC(=O)c1cc(-c2ccccc2)on1 | inactive |
| O=C(NCCCn1ccnc1)c1cc(-c2ccccc2)on1 | inactive |
| c1ccc(-c2nnc(-c3ccccn3)nc2NCC2CC2)cc1 | inactive |
| c1ccc(-c2nnc(-c3ccccn3)nc2Nc2nc3ccccc3s2)cc1 | inactive |
| Cc1cccc(CNc2nc(-c3ccccn3)nnc2-c2ccccc2)c1 | inactive |
| c1ccc(-c2nnc(-c3ccccn3)nc2N2CCC(N3CCOCC3)CC2)cc1 | inactive |
| c1ccc(-c2nnc(-c3ccccn3)nc2N2CCN(c3ccncc3)CC2)cc1 | inactive |
| Cc1ccc(CNC(=O)c2cc(-c3ccccc3)on2)cc1 | inactive |
| Cc1cccc(Nc2nc(-c3ccccn3)nnc2-c2ccccc2)n1 | inactive |
| c1ccc(-c2nnc(-c3ccccn3)nc2NCCN2CCOCC2)cc1 | inactive |
| O=C(c1cc(-c2ccccc2)on1)N1CCC(N2CCCC2)CC1 | inactive |
| O=C(NCCCO)c1cc(-c2ccccc2)on1 | inactive |
| O=C(NCC1CC1)c1cc(-c2ccccc2)on1 | inactive |
| Cn1c(-c2ccccc2)cnc1Nc1nc(-c2ccccn2)nnc1-c1ccccc1 | inactive |

Next, values leading:

| activity change, negative = inhibition | SMILES |
| --- | --- |
| inactive | C=CCNc1nc(-c2ccccn2)nnc1-c1ccccc1 |
| inactive | c1ccc(-c2nnc(-c3ccccn3)nc2NCCCN2CCOCC2)cc1 |
| inactive | O=C(NCc1ccccc1)c1cc(-c2ccccc2)on1 |
| inactive | Cc1ccc(CNc2nc(-c3ccccn3)nnc2-c2ccccc2)cc1 |
| inactive | Cn1c(-c2ccccc2)cnc1NC(=O)c1cc(-c2ccccc2)on1 |
| inactive | O=C(c1cc(-c2ccccc2)on1)N1CCC(CO)CC1 |
| inactive | O=C(c1cc(-c2ccccc2)on1)N1CCC(N2CCOCC2)CC1 |
| inactive | O=C(NC1Cc2ccccc2C1)c1cc(-c2ccccc2)on1 |
| inactive | c1ccc(-c2nnc(-c3ccccn3)nc2Nc2cnc3ccccc3n2)cc1 |
| inactive | c1ccc(-c2cnc(Nc3nc(-c4ccccn4)nnc3-c3ccccc3)s2)cc1 |
| inactive | c1ccc(-c2nnc(-c3ccccn3)nc2NCC2CCCCC2)cc1 |
| inactive | O=C(NCCN1CCOCC1)c1cc(-c2ccccc2)on1 |
| inactive | Cn1c(NC(=O)c2cc(-c3ccccc3)on2)nc2ccccc21 |
| inactive | OCCCNc1nc(-c2ccccn2)nnc1-c1ccccc1 |
| inactive | O=C(Nc1nc2ccccc2s1)c1cc(-c2ccccc2)on1 |
| inactive | O=C(NCCCN1CCOCC1)c1cc(-c2ccccc2)on1 |
| inactive | O=C(Nc1cnc2ccccc2c1)c1cc(-c2ccccc2)on1 |
